According to ChEMBL document CHEMBL3826880, “Synthesis and evaluation of (+)-decursin derivatives as inhibitors of the Wnt/β-catenin pathway” (Bioorg Med Chem Lett, 2016):
Activity calls are given as the source filed them. The rule behind the calls is not given here.

Experiments:
[1] = Inhibition of Wnt/beta-catenin pathway in human HEK293 cells at 20 uM after 15 hrs by TOPflash dual luciferase reporter gene assay; type: cell-based
How it was run: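 HEK293 TOPFlash reporter cells were seeded at 15,000 cells/well in duplicate and grown 24 h. Compounds were then added with Wnt3a-conditioned medium from Wnt3a-secreting L cells (0.22-filtered, two harvests combined); controls ran with or without Wnt3a-CM. After 15 h, dual luciferase activity was read as RLU normalized to cell titer, averaged over three experiments. Single-concentration screen at 20 µM.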

[2] = Inhibition of Wnt/beta-catenin pathway in human HEK293 cells after 15 hrs by TOPflash dual luciferase reporter gene assay; type: cell-based; conditions: HEK293, 15 h
[3] = Antitumor activity against human PC3 cells xenografted in athymic nude mouse at 50 mg/kg, ip administered daily for 5 weeks; type: functional; conditions: PC-3, ip, 840 h, read-out: TGI
[4] = molecular target: T1, Catenin beta-1 (Homo sapiens) (UniProt P35222); assay: Downregulation of Wnt3a-CM-induced beta-catenin levels in human HEK293 cells at 12.5 to 50 uM after 15 hrs by Western blot analysis; type: cell-based
T1 sequence (whole entry): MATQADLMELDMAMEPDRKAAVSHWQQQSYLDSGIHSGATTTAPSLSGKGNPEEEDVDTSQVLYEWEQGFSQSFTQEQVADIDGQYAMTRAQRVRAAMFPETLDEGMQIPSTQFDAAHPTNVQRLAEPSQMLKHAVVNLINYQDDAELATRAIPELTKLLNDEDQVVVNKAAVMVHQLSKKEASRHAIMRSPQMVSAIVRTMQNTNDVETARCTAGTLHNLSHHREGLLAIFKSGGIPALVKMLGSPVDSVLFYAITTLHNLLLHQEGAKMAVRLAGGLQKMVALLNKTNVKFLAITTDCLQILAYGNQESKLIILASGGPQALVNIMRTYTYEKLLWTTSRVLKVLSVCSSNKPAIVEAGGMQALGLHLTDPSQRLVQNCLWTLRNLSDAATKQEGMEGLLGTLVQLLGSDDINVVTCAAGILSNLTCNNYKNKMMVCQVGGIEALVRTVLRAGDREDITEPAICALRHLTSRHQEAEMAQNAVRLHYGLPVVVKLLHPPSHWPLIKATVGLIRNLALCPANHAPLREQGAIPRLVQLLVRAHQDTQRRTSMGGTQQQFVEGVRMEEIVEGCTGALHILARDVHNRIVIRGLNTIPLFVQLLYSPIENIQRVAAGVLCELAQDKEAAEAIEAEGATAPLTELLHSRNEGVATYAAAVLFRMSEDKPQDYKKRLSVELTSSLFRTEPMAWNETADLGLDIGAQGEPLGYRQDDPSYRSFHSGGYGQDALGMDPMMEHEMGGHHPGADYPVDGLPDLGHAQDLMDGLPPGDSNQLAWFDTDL
How it was run: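 HEK293 reporter cells were treated with vehicle (DMSO) or compound in the presence of Wnt3a-CM for 15 h. Cytosolic proteins were western blotted with a β-catenin antibody, then reprobed for actin as the fraction control, with HRP secondary and ECL detection.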

[5] = molecular target: T1, Catenin beta-1 (Homo sapiens); assay: Inhibition of beta-catenin levels in human PC3 cells assessed as downregulation of cyclinD1 levels at 12.5 to 50 uM after 15 hrs by Western blot analysis; type: cell-based; conditions: PC-3
How it was run: (§1)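 PC3 cells were incubated with vehicle (DMSO) or compound for 15 h. Cell extracts were western blotted with anti-cyclin D1 and anti-myc antibodies, then reprobed with anti-actin as the control, with ECL detection.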

[6] = Cytotoxicity against human PC3 cells assessed as cell viability after 24 to 48 hrs by cell Titer-Glo assay; type: functional, cell-based; conditions: PC-3
How it was run: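 Androgen-independent PC3 cells in 96-well plates were exposed to varying compound concentrations for 24 h (figure legend) or 48 h (methods note). Viability was measured in triplicate with the CellTiter-Glo luminescent assay.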

[7] = Inhibition of Wnt/beta-catenin pathway in human HEK293 cells assessed as decrease in Wnt3a-CM-induced beta-catenin response transcription after 15 hrs by TOPflash dual luciferase reporter gene assay; type: cell-based; conditions: HEK293, 15 h
[8] = molecular target: T1, Catenin beta-1 (Homo sapiens); assay: Downregulation of cytoplasmic beta-catenin levels in human PC3 cells after 15 hrs by Western blot analysis; type: cell-based; conditions: PC-3
How it was run: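 Cytosolic fractions from PC3 cells (DMEM, 10% FBS) treated with vehicle (DMSO) or compound were western blotted with a β-catenin antibody, then reprobed with anti-actin as the fraction control.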

[9] = molecular target: T1, Catenin beta-1 (Homo sapiens); assay: Inhibition of beta-catenin levels in human PC3 cells assessed as downregulation of c-myc levels at 12.5 to 50 uM after 15 hrs by Western blot analysis; type: cell-based; conditions: PC-3; how it was run: as §1

Structure (SMILES) | inhibition [1] | also measured
COc1cccc(/C=C/C(=O)O[C@H]2Cc3cc4ccc(=O)oc4cc3OC2(C)C)c1 | 87.5% | –
COc1ccc(/C=C/C(=O)O[C@H]2Cc3cc4ccc(=O)oc4cc3OC2(C)C)c(OC)c1 | 52.8% | –
CC(=O)Oc1cccc(CCC(=O)O[C@H]2Cc3cc4ccc(=O)oc4cc3OC2(C)C)c1 | 27.5% | –
COc1ccc(CCC(=O)O[C@H]2Cc3cc4ccc(=O)oc4cc3OC2(C)C)cc1OC | 25.1% | –
CC(=O)Oc1ccc(CCC(=O)O[C@H]2Cc3cc4ccc(=O)oc4cc3OC2(C)C)cc1OC(C)=O | 46.4% | –
COc1ccc(CCC(=O)O[C@H]2Cc3cc4ccc(=O)oc4cc3OC2(C)C)c(OC)c1 | 18.8% | –
COc1ccc(CCC(=O)O[C@H]2Cc3cc4ccc(=O)oc4cc3OC2(C)C)cc1 | 41.5% | –
COc1cccc(CCC(=O)O[C@H]2Cc3cc4ccc(=O)oc4cc3OC2(C)C)c1 | 49.9% | –
CC1(C)Oc2cc3oc(=O)ccc3cc2C[C@@H]1OC(=O)/C=C/c1cccc(O)c1O | 95.7% | –
CC1(C)Oc2cc3oc(=O)ccc3cc2C[C@@H]1OC(=O)/C=C/c1ccc([N+](=O)[O-])cc1 | 34.3% | –
COc1cc(OC)c(OC)cc1/C=C/C(=O)O[C@H]1Cc2cc3ccc(=O)oc3cc2OC1(C)C | 59.6% | –
CC1(C)Oc2cc3oc(=O)ccc3cc2C[C@@H]1OC(=O)/C=C/c1ccc(O)c(O)c1 | 99.5% | IC50 [2]: 12.3 µM; inhibition in vivo at 50 mg/kg [3]: > 80%
CC(C)=CC(=O)O[C@H]1Cc2cc3ccc(=O)oc3cc2OC1(C)C [DECURSIN] | 79.4% | IC50 [2]: 176 µM
CC(=O)Oc1cccc(/C=C/C(=O)O[C@H]2Cc3cc4ccc(=O)oc4cc3OC2(C)C)c1OC(C)=O | 89.7% | –
CC1(C)Oc2cc3oc(=O)ccc3cc2C[C@@H]1OC(=O)CCc1cccc(O)c1O | 81.4% | –
CC1(C)Oc2cc3oc(=O)ccc3cc2C[C@@H]1OC(=O)/C=C/c1ccccc1O | 94.2% | –
CC1(C)Oc2cc3oc(=O)ccc3cc2C[C@@H]1OC(=O)/C=C/c1cccc(F)c1 | 93.6% | –
COc1ccc(OC)c(CCC(=O)O[C@H]2Cc3cc4ccc(=O)oc4cc3OC2(C)C)c1 | 19.9% | –
COc1ccccc1CCC(=O)O[C@H]1Cc2cc3ccc(=O)oc3cc2OC1(C)C | 50.4% | –
COc1cccc(CCC(=O)O[C@H]2Cc3cc4ccc(=O)oc4cc3OC2(C)C)c1OC | 13.5% | –
COc1ccc(/C=C/C(=O)O[C@H]2Cc3cc4ccc(=O)oc4cc3OC2(C)C)cc1OC | 42.3% | –
CC1(C)Oc2cc3oc(=O)ccc3cc2C[C@@H]1OC(=O)CCc1ccccc1 | 10.6% | –
CC1(C)Oc2cc3oc(=O)ccc3cc2C[C@@H]1OC(=O)/C=C/c1cccc(O)c1 | 93.3% | –

Structure (SMILES) | inhibition [1] | also measured
CC1(C)Oc2cc3oc(=O)ccc3cc2C[C@@H]1OC(=O)CCc1ccc(O)c(O)c1 | 68% | –
COc1ccccc1/C=C/C(=O)O[C@H]1Cc2cc3ccc(=O)oc3cc2OC1(C)C | 88.3% | –
COc1ccc(OC)c(/C=C/C(=O)O[C@H]2Cc3cc4ccc(=O)oc4cc3OC2(C)C)c1 | 65.3% | –
CC1(C)Oc2cc3oc(=O)ccc3cc2C[C@@H]1OC(=O)/C=C/c1ccccc1 | 81.1% | –
CC(=O)Oc1ccccc1/C=C/C(=O)O[C@H]1Cc2cc3ccc(=O)oc3cc2OC1(C)C | 95.9% | –
CC(=O)Oc1ccc(/C=C/C(=O)O[C@H]2Cc3cc4ccc(=O)oc4cc3OC2(C)C)cc1OC(C)=O | 94% | –
CC1(C)Oc2cc3oc(=O)ccc3cc2C[C@@H]1OC(=O)/C=C/c1cc(O)c(O)c(O)c1 | 75.3% | –
CC1(C)Oc2cc3oc(=O)ccc3cc2C[C@@H]1OC(=O)/C=C/c1ccc(O)cc1 | 78.1% | –
COc1cc(/C=C/C(=O)O[C@H]2Cc3cc4ccc(=O)oc4cc3OC2(C)C)cc(OC)c1OC | 46.9% | –
CC(=O)Oc1cccc(/C=C/C(=O)O[C@H]2Cc3cc4ccc(=O)oc4cc3OC2(C)C)c1 | 97% | Activity [4]: Active; inhibition [5]: Active; IC50 [6]: 8.97 µM; IC50 [7]: 9.85 µM; Activity [8]: Dose-dependent effect; inhibition [9]: Active
CC(=O)Oc1cccc(CCC(=O)O[C@H]2Cc3cc4ccc(=O)oc4cc3OC2(C)C)c1OC(C)=O | 77.7% | –
COc1ccc(/C=C/C(=O)O[C@H]2Cc3cc4ccc(=O)oc4cc3OC2(C)C)cc1 | 54.8% | –
COc1cccc(/C=C/C(=O)O[C@H]2Cc3cc4ccc(=O)oc4cc3OC2(C)C)c1OC | 57.8% | –
CC1(C)Oc2cc3oc(=O)ccc3cc2C[C@@H]1OC(=O)CCc1ccc(O)cc1 | 32.8% | –
CC(=O)Oc1ccc(/C=C/C(=O)O[C@H]2Cc3cc4ccc(=O)oc4cc3OC2(C)C)cc1 | 79.6% | –
CC1(C)Oc2cc3oc(=O)ccc3cc2C[C@@H]1OC(=O)/C=C/c1ccc(Br)cc1 | 40.1% | –
CC1(C)Oc2cc3oc(=O)ccc3cc2C[C@@H]1OC(=O)/C=C/c1cccc(Br)c1 | 84.8% | –
CC(=O)Oc1ccc(CCC(=O)O[C@H]2Cc3cc4ccc(=O)oc4cc3OC2(C)C)cc1 | 12% | –
CC(=O)Oc1cc(/C=C/C(=O)O[C@H]2Cc3cc4ccc(=O)oc4cc3OC2(C)C)cc(OC(C)=O)c1OC(C)=O | 67.4% | –
CC1(C)Oc2cc3oc(=O)ccc3cc2C[C@@H]1OC(=O)CCc1ccccc1O | 10% | –
CC(=O)Oc1ccccc1CCC(=O)O[C@H]1Cc2cc3ccc(=O)oc3cc2OC1(C)C | 23.1% | –
CC1(C)Oc2cc3oc(=O)ccc3cc2C[C@@H]1OC(=O)CCc1cccc(O)c1 | 42% | –
